# Results published in PMC12015351 (Scientific Reports, 2025).
# Experiments:
# 3CLpro [1] = conditions: FRET-based enzymatic assay; cited from earlier work
# [2] = tested on: SARS-CoV-2 replicon in Calu-3 cells; experiment: microbe, parasite or virus in culture; format: cell-based; conditions: for activity level in presence of Cnd: Calu-3, specific dose of Cnd (candesartan)
# [3] = tested on: SARS-CoV-2 replicon in Caco-2 cells; format: cell-based; conditions: for activity level in presence of Cnd: Caco-2, specific dose of Cnd (candesartan)
# [4] = biological target: 3CL Protease (SARS-CoV-2) (Severe acute respiratory syndrome coronavirus 2, UniProt P0DTD1); experiment: biochemical; conditions: read-out: inhibition of in vitro protease activity
# 3CLpro [5] = conditions: read-out: IC50 on 3CLpro activity; cited from earlier work
# [6] = tested on: SARS-CoV-2-induced cytopathic effects in Vero E6; conditions: live virus; cited from earlier work
# Calu-3 cells = experiment: Cell viability assay, xCelligence RTCA-DP, Calu-3; format: cell-based, human
# [7] = tested on: SARS-CoV-2-induced cytopathic effects in human A549 cells (A549/ACE2); conditions: live virus; cited from earlier work
# Caco-2 cells = experiment: Cell viability assay, xCelligence RTCA-DP, Caco-2; format: cell-based, human; conditions: 50 µM
# Summary of the method: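 Impedance-based real-time cell index monitoring. Seeding in e-plates: 15 × 10³ cells/well for Calu-3, 10 × 10³ for Caco-2. Plates rested 20 min at room temperature, then held at 37 °C, 5% CO2. After 24 h, medium replaced with test compound at 50, 10, 2 or 0.4 µM; 2 replicates per line. Readings every 15 min for 72 h; ~100 h curves compared with control.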
# [8] = tested on: SARS-CoV-2 growth in lung cells; conditions: cited from earlier work
# SARS-CoV-2 = conditions: mouse models; cited from earlier work
# [9] = person with VITT after ChAdOx1-S vaccine; cited from earlier work
structure (smiles),measurement,setting,value
"CCOc1nc2cccc(C(=O)O)c2n1Cc1ccc(-c2ccccc2-c2nnn[nH]2)cc1 [Cnd, Candesartan]",inhibitory activity on 3CLpro,3CLpro [1],did not confirm
same,"IC50 range in words, Calu-3",[2],sub-micromolar range
same,"IC50 range in words, Caco-2",[3],sub-micromolar range
same,inhibition at 50 µM,[4],≥ 50%
"CC1(C)O[C@@H]2C[C@H]3[C@@H]4C[C@H](F)C5=CC(=O)C=C[C@]5(C)[C@@]4(F)[C@@H](O)C[C@]3(C)[C@]2(C(=O)CO)O1 [Drug B2, Fluocinolone]",inhibition at 50 µM,[4],≥ 50%
"CC(=O)OCC(=O)[C@@]12OC3(CCCC3)O[C@@H]1C[C@H]1[C@@H]3CCC4=CC(=O)C=C[C@]4(C)[C@@]3(F)[C@@H](O)C[C@@]12C [Drug B5, Amcinonide]",IC50,"[2]; Severe acute respiratory syndrome coronavirus 2, Calu-3, read-out: IC50 (µM) in Calu-3 cells",2 to 5 µM
same,activity level in presence of Cnd,[3],activity at the nanomolar (nM) level
same,inhibition at 50 µM,[4],≥ 50%
"CC1(C)O[C@@H]2C[C@H]3[C@@H]4CCC5=CC(=O)C=C[C@]5(C)[C@H]4[C@@H](O)C[C@]3(C)[C@]2(C(=O)CO)O1 [Drug B7, Desonide]",inhibition at 50 µM,[4],≥ 50%
"CC(=O)[C@@]1(O)CC[C@H]2[C@@H]3C[C@H](C)C4=CC(=O)C=C[C@]4(C)[C@@]3(F)[C@@H](O)C[C@@]21C [Drug B9, Fluorometholone]",inhibition at 50 µM,[4],≥ 50%
"O=c1[nH]c2ccccc2n1C1CCN(CCCC(c2ccc(F)cc2)c2ccc(F)cc2)CC1 [Drug B11, Pimozide]",IC50,3CLpro [5],42.5 µM
same,inhibition of SARS-CoV-2-induced cytopathic effects,[6],significant inhibition
same,activity level in presence of Cnd,[2],activity at the nanomolar (nM) level
same,effect on cell proliferation (cell index),Calu-3 cells; 50 µM,reduced cell proliferation
same,inhibition of SARS-CoV-2-induced cytopathic effects,[7],significant inhibition
same,activity level in presence of Cnd,[3],activity at the nanomolar (nM) level
same,inhibition at 50 µM,[4],≥ 50%
"CC(C)C(=O)OCC(=O)[C@@]12O[C@H](C3CCCCC3)O[C@@H]1C[C@H]1[C@@H]3CCC4=CC(=O)C=C[C@]4(C)[C@H]3[C@@H](O)C[C@@]12C [Drug B12, Ciclesonide]",effect on cell proliferation (cell index),Calu-3 cells; 50 µM,reduced cell proliferation
same,effect on cell proliferation (cell index),Caco-2 cells,toxic effects
"COc1ccc2c(O[C@@H]3C[C@H]4C(=O)N[C@]5(C(=O)NS(=O)(=O)C6CC6)C[C@H]5/C=C\CCCCN(C)C(=O)[C@@H]4C3)cc(-c3nc(C(C)C)cs3)nc2c1C [Drug B18, Simeprevir]",effect on cell proliferation (cell index),Caco-2 cells,toxic effects
"Cc1c(O)cccc1C(=O)N[C@@H](CSc1ccccc1)[C@H](O)CN1C[C@H]2CCCC[C@H]2C[C@H]1C(=O)NC(C)(C)C [Drug B21, Nelfinavir]",inhibition at 50 µM,[4],≥ 50%
"Cc1ccc(NC(=O)C2(c3ccc4c(c3)OC(F)(F)O4)CC2)nc1-c1cccc(C(=O)O)c1 [Drug B22, Lumacaftor]","IC50 range in words, Calu-3",[2],sub-micromolar range
same,SARS-CoV-2 growth,[8],inhibit SARS-CoV-2 growth
same,"IC50 range in words, Caco-2",[3],sub-micromolar range
same,activity level in presence of Cnd,[3],activity at the nanomolar (nM) level
same,SARS-CoV-2 growth,SARS-CoV-2,inhibit SARS-CoV-2 growth
same,inhibition at 50 µM,[4],≥ 50%
"C[C@@H]1CCO[C@H]2Cn3cc(C(=O)NCc4ccc(F)cc4F)c(=O)c(O)c3C(=O)N12 [Drug B23, Dolutegravir]",inhibition at 50 µM,[4],≥ 50%
"NC(=O)C(c1ccccc1)(c1ccccc1)[C@@H]1CCN(CCc2ccc3c(c2)CCO3)C1 [Drug B25, Darifenacin]",effect on cell proliferation (cell index),"Calu-3 cells; 25 µM, after a certain period",reduced cell proliferation
same,effect on cell proliferation (cell index),Calu-3 cells; 50 µM,reduced cell proliferation
"CC1=NN(c2ccc(C)c(C)c2)C(=O)/C1=N\Nc1cccc(-c2cccc(C(=O)O)c2)c1O [Elt, Eltrombopag]",activity level in presence of Cnd,[2],activity at the nanomolar (nM) level
same,effect on cell proliferation (cell index),Calu-3 cells; 50 µM,reduced cell proliferation
same,effect on cell proliferation (cell index),Caco-2 cells,toxic effects
same,activity level in presence of Cnd,[3],activity at the nanomolar (nM) level
same,inhibition at 50 µM,[4],≥ 50%
same,platelet levels,[9],normalized
CC(C)COCC(CN(Cc1ccccc1)c1ccccc1)N1CCCC1 (stereo not shown) [bepridil],inhibition of SARS-CoV-2-induced cytopathic effects,[6],significant inhibition
same,inhibition of SARS-CoV-2-induced cytopathic effects,[7],significant inhibition
CC(C)(C)c1cc(C(C)(C)C)c(NC(=O)c2c[nH]c3ccccc3c2=O)cc1O [ivacaftor],SARS-CoV-2 growth,[8],inhibit SARS-CoV-2 growth
same,SARS-CoV-2 growth,SARS-CoV-2,inhibit SARS-CoV-2 growth
